# ChEMBL document CHEMBL3784971, “Synthesis, characterization, antimicrobial and biofilm inhibitory studies of new esterquats” (Bioorg Med Chem Lett, 2016)
# Assays:
# Candida albicans [1] = experiment: Antimicrobial activity against Candida albicans MTCC 3017 assessed as growth inhibition after 24 hrs by agar well diffusion method; type: functional; conditions: MTCC 3017, 24 h
# Candida albicans [2] = experiment: Antimicrobial activity against Candida albicans MTCC 183 assessed as growth inhibition after 24 hrs by agar well diffusion method; type: functional; conditions: MTCC 183, 24 h
# Candida albicans [3] = experiment: Antimicrobial activity against Candida albicans MTCC 227 assessed as growth inhibition after 24 hrs by agar well diffusion method; type: functional; conditions: MTCC 227, 24 h
# Candida albicans [4] = experiment: Antimicrobial activity against Candida albicans MTCC 854 assessed as growth inhibition after 24 hrs by agar well diffusion method; type: functional; conditions: MTCC 854, 24 h
# Candida albicans [5] = experiment: Antimicrobial activity against Candida albicans MTCC 1637 assessed as growth inhibition after 24 hrs by agar well diffusion method; type: functional; conditions: MTCC 1637, 24 h
# Candida albicans [6] = experiment: Antimicrobial activity against Candida albicans MTCC 3018 assessed as growth inhibition after 24 hrs by agar well diffusion method; type: functional; conditions: MTCC 3018, 24 h
# Candida albicans [7] = experiment: Antimicrobial activity against Candida albicans MTCC 3958 assessed as growth inhibition after 24 hrs by agar well diffusion method; type: functional; conditions: MTCC 3958, 24 h
# Candida albicans [8] = experiment: Antimicrobial activity against Candida albicans MTCC 4748 assessed as growth inhibition after 24 hrs by agar well diffusion method; type: functional; conditions: MTCC 4748, 24 h
# Candida albicans [9] = experiment: Antimicrobial activity against Candida albicans MTCC 7315 assessed as growth inhibition after 24 hrs by agar well diffusion method; type: functional; conditions: MTCC 7315, 24 h
# Candida parapsilosis [10] = experiment: Antimicrobial activity against Candida parapsilosis MTCC 1744 assessed as growth inhibition after 24 hrs by agar well diffusion method; type: functional; conditions: Lodderomyces parapsilosis, MTCC 1744, 24 h
# [Candida] aaseri [11] = Antimicrobial activity against Candida aaseri MTCC 1962 assessed as growth inhibition after 24 hrs by agar well diffusion method; type: functional; conditions: Yamadazyma aaseri, MTCC 1962, 24 h
# Nakaseomyces glabratus [12] = experiment: Antimicrobial activity against Candida glabrata MTCC 3019 assessed as growth inhibition after 24 hrs by agar well diffusion method; type: functional; conditions: MTCC 3019, 24 h
# Pichia kudriavzevii [13] = experiment: Antimicrobial activity against Candida krusei MTCC 3020 assessed as growth inhibition after 24 hrs by agar well diffusion method; type: functional; conditions: MTCC 3020, 24 h
# Pichia sporocuriosa [14] = experiment: Antimicrobial activity against Issatchenkia hanoiensis MTCC 4755 assessed as growth inhibition after 24 hrs by agar well diffusion method; type: functional; conditions: MTCC 4755, 24 h
# Candida albicans [15] = experiment: Fungicidal activity against Candida albicans MTCC 3017 after 24 hrs by serial dilution method; type: functional; conditions: MTCC 3017, 24 h
# Candida albicans [16] = experiment: Fungicidal activity against Candida albicans MTCC 183 after 24 hrs by serial dilution method; type: functional; conditions: MTCC 183, 24 h
# Candida albicans [17] = experiment: Fungicidal activity against Candida albicans MTCC 227 after 24 hrs by serial dilution method; type: functional; conditions: MTCC 227, 24 h
# Candida albicans [18] = experiment: Fungicidal activity against Candida albicans MTCC 854 after 24 hrs by serial dilution method; type: functional; conditions: MTCC 854, 24 h
# Candida albicans [19] = experiment: Fungicidal activity against Candida albicans MTCC 1637 after 24 hrs by serial dilution method; type: functional; conditions: MTCC 1637, 24 h
# Candida albicans [20] = experiment: Fungicidal activity against Candida albicans MTCC 3018 after 24 hrs by serial dilution method; type: functional; conditions: MTCC 3018, 24 h
# Candida albicans [21] = experiment: Fungicidal activity against Candida albicans MTCC 3958 after 24 hrs by serial dilution method; type: functional; conditions: MTCC 3958, 24 h
# Candida albicans [22] = experiment: Fungicidal activity against Candida albicans MTCC 4748 after 24 hrs by serial dilution method; type: functional; conditions: MTCC 4748, 24 h
# Candida albicans [23] = experiment: Fungicidal activity against Candida albicans MTCC 7315 after 24 hrs by serial dilution method; type: functional; conditions: MTCC 7315, 24 h
# Candida parapsilosis [24] = experiment: Fungicidal activity against Candida parapsilosis MTCC 1744 after 24 hrs by serial dilution method; type: functional; conditions: Lodderomyces parapsilosis, MTCC 1744, 24 h
# [Candida] aaseri [25] = Fungicidal activity against Candida aaseri MTCC 1962 after 24 hrs by serial dilution method; type: functional; conditions: Yamadazyma aaseri, MTCC 1962, 24 h
# Nakaseomyces glabratus [26] = experiment: Fungicidal activity against Candida glabrata MTCC 3019 after 24 hrs by serial dilution method; type: functional; conditions: MTCC 3019, 24 h
# Pichia kudriavzevii [27] = experiment: Fungicidal activity against Candida krusei MTCC 3020 after 24 hrs by serial dilution method; type: functional; conditions: MTCC 3020, 24 h
# Pichia sporocuriosa [28] = experiment: Fungicidal activity against Issatchenkia hanoiensis MTCC 4755 after 24 hrs by serial dilution method; type: functional; conditions: MTCC 4755, 24 h
# Staphylococcus aureus [29] = experiment: Antimicrobial activity against Staphylococcus aureus MTCC 96 assessed as growth inhibition after 24 hrs by agar well diffusion method; type: functional; conditions: MTCC 96, 24 h
# Bacillus subtilis [30] = experiment: Antimicrobial activity against Bacillus subtilis MTCC 121 assessed as growth inhibition after 24 hrs by agar well diffusion method; type: functional; conditions: MTCC 121, 24 h
# Staphylococcus aureus [31] = experiment: Antimicrobial activity against Staphylococcus aureus MLS16 MTCC 2940 assessed as growth inhibition after 24 hrs by agar well diffusion method; type: functional; conditions: MLS16 MTCC 2940, 24 h
# Micrococcus luteus [32] = experiment: Antimicrobial activity against Micrococcus luteus MTCC 2470 assessed as growth inhibition after 24 hrs by agar well diffusion method; type: functional; conditions: MTCC 2470, 24 h
# Raoultella planticola [33] = experiment: Antimicrobial activity against Klebsiella planticola MTCC 530 assessed as growth inhibition after 24 hrs by agar well diffusion method; type: functional; conditions: MTCC 530, 24 h
# Escherichia coli [34] = experiment: Antimicrobial activity against Escherichia coli MTCC 739 assessed as growth inhibition after 24 hrs by agar well diffusion method; type: functional; conditions: MTCC 739, 24 h
# Pseudomonas aeruginosa = experiment: Antimicrobial activity against Pseudomonas aeruginosa MTCC 2453 assessed as growth inhibition after 24 hrs by agar well diffusion method; type: functional; conditions: MTCC 2453, 24 h
# Staphylococcus aureus [35] = experiment: Bactericidal activity against Staphylococcus aureus MTCC 96 after 24 hrs by serial dilution method; type: functional; conditions: MTCC 96, 24 h
# Bacillus subtilis [36] = experiment: Bactericidal activity against Bacillus subtilis MTCC 121 after 24 hrs by serial dilution method; type: functional; conditions: MTCC 121, 24 h
# Staphylococcus aureus [37] = experiment: Bactericidal activity against Staphylococcus aureus MLS16 MTCC 2940 after 24 hrs by serial dilution method; type: functional; conditions: MLS16 MTCC 2940, 24 h
# Micrococcus luteus [38] = experiment: Bactericidal activity against Micrococcus luteus MTCC 2470 after 24 hrs by serial dilution method; type: functional; conditions: MTCC 2470, 24 h
# Raoultella planticola [39] = experiment: Bactericidal activity against Klebsiella planticola MTCC 530 after 24 hrs by serial dilution method; type: functional; conditions: MTCC 530, 24 h
# Escherichia coli [40] = experiment: Bactericidal activity against Escherichia coli MTCC 739 after 24 hrs by serial dilution method; type: functional; conditions: MTCC 739, 24 h
# Staphylococcus aureus [41] = experiment: Antibiofilm activity against Staphylococcus aureus MTCC 96 after 24 hrs by crystal violet staining based assay; type: functional, organism-based; conditions: MTCC 96, 24 h
# In short: (§1)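 Biofilm inhibition tested for amine esters and esterquats. IC50 values (µg/mL) are the mean of three determinations, with ciprofloxacin as reference.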
# Micrococcus luteus [42] = experiment: Antibiofilm activity against Micrococcus luteus MTCC 2470 after 24 hrs by crystal violet staining based assay; type: functional, organism-based; conditions: MTCC 2470, 24 h; in short: as §1
smiles,measurement,setting,value
Clc1ccc(COC(Cn2ccnc2)c2ccc(Cl)cc2Cl)c(Cl)c1 (configuration not stated) [MICONAZOLE],MIC,Candida albicans [1],7.8 µg/mL
same,MIC,Candida albicans [2],7.8 µg/mL
same,MIC,Candida albicans [3],7.8 µg/mL
same,MIC,Candida albicans [4],7.8 µg/mL
same,MIC,Candida albicans [5],7.8 µg/mL
same,MIC,Candida albicans [6],7.8 µg/mL
same,MIC,Candida albicans [7],7.8 µg/mL
same,MIC,Candida albicans [8],7.8 µg/mL
same,MIC,Candida albicans [9],7.8 µg/mL
same,MIC,Candida parapsilosis [10],7.8 µg/mL
same,MIC,[Candida] aaseri [11],7.8 µg/mL
same,MIC,Nakaseomyces glabratus [12],7.8 µg/mL
same,MIC,Pichia kudriavzevii [13],7.8 µg/mL
same,MIC,Pichia sporocuriosa [14],7.8 µg/mL
same,MFC,Candida albicans [15],7.8 µg/mL
same,MFC,Candida albicans [16],7.8 µg/mL
same,MFC,Candida albicans [17],15.6 µg/mL
same,MFC,Candida albicans [18],15.6 µg/mL
same,MFC,Candida albicans [19],15.6 µg/mL
same,MFC,Candida albicans [20],7.8 µg/mL
same,MFC,Candida albicans [21],15.6 µg/mL
same,MFC,Candida albicans [22],7.8 µg/mL
same,MFC,Candida albicans [23],7.8 µg/mL
same,MFC,Candida parapsilosis [24],7.8 µg/mL
same,MFC,[Candida] aaseri [25],7.8 µg/mL
same,MFC,Nakaseomyces glabratus [26],15.6 µg/mL
same,MFC,Pichia kudriavzevii [27],7.8 µg/mL
same,MFC,Pichia sporocuriosa [28],7.8 µg/mL
CCCCCCCCCCCCCCCCCC[N+](C)(C)CCCCCCCCCCC(=O)OC.[Cl-],MIC,Staphylococcus aureus [29],> 125 µg/mL
same,MIC,Bacillus subtilis [30],> 125 µg/mL
same,MIC,Staphylococcus aureus [31],> 125 µg/mL
same,MIC,Micrococcus luteus [32],> 125 µg/mL
same,MIC,Raoultella planticola [33],> 125 µg/mL
same,MIC,Escherichia coli [34],> 125 µg/mL
same,MIC,Pseudomonas aeruginosa,> 125 µg/mL
same,MIC,Candida albicans [1],> 125 µg/mL
same,MBC,Staphylococcus aureus [35],> 125 µg/mL
same,MBC,Bacillus subtilis [36],> 125 µg/mL
same,MBC,Staphylococcus aureus [37],> 125 µg/mL
same,MBC,Micrococcus luteus [38],> 125 µg/mL
same,MBC,Raoultella planticola [39],> 125 µg/mL
same,MBC,Escherichia coli [40],> 125 µg/mL
CCCCCCCCCCCCCCCCCCN(CCCCCCCCCCC(=O)OC)CCCCCCCCCCC(=O)OC,MIC,Staphylococcus aureus [29],> 125 µg/mL
same,MIC,Bacillus subtilis [30],> 125 µg/mL
same,MIC,Staphylococcus aureus [31],> 125 µg/mL
same,MIC,Micrococcus luteus [32],> 125 µg/mL
same,MIC,Raoultella planticola [33],> 125 µg/mL
same,MIC,Escherichia coli [34],> 125 µg/mL
same,MIC,Pseudomonas aeruginosa,> 125 µg/mL
same,MIC,Candida albicans [1],> 125 µg/mL
same,MBC,Staphylococcus aureus [35],> 125 µg/mL
same,MBC,Bacillus subtilis [36],> 125 µg/mL
same,MBC,Staphylococcus aureus [37],> 125 µg/mL
same,MBC,Micrococcus luteus [38],> 125 µg/mL
same,MBC,Raoultella planticola [39],> 125 µg/mL
same,MBC,Escherichia coli [40],> 125 µg/mL
CCCCCCCCCCCCNCCCCCCCCCCC(=O)OC,MIC,Staphylococcus aureus [29],> 125 µg/mL
same,MIC,Bacillus subtilis [30],> 125 µg/mL
same,MIC,Staphylococcus aureus [31],> 125 µg/mL
same,MIC,Micrococcus luteus [32],> 125 µg/mL
same,MIC,Raoultella planticola [33],> 125 µg/mL
same,MIC,Escherichia coli [34],> 125 µg/mL
same,MIC,Pseudomonas aeruginosa,> 125 µg/mL
same,MIC,Candida albicans [1],> 125 µg/mL
same,MBC,Staphylococcus aureus [35],> 125 µg/mL
same,MBC,Bacillus subtilis [36],> 125 µg/mL
same,MBC,Staphylococcus aureus [37],> 125 µg/mL
same,MBC,Micrococcus luteus [38],> 125 µg/mL
same,MBC,Raoultella planticola [39],> 125 µg/mL
same,MBC,Escherichia coli [40],> 125 µg/mL
CCCCCCN(CCCCCCCCCCC(=O)OC)CCCCCCCCCCC(=O)OC,MIC,Staphylococcus aureus [29],31.2 µg/mL
same,MIC,Bacillus subtilis [30],62.5 µg/mL
same,MIC,Staphylococcus aureus [31],62.5 µg/mL
same,MIC,Micrococcus luteus [32],31.2 µg/mL
same,MIC,Raoultella planticola [33],> 125 µg/mL
same,MIC,Escherichia coli [34],> 125 µg/mL
same,MIC,Pseudomonas aeruginosa,> 125 µg/mL
same,MIC,Candida albicans [1],> 125 µg/mL
same,MBC,Staphylococcus aureus [35],62.5 µg/mL
same,MBC,Bacillus subtilis [36],> 125 µg/mL
same,MBC,Staphylococcus aureus [37],> 125 µg/mL
same,MBC,Micrococcus luteus [38],62.5 µg/mL
same,MBC,Raoultella planticola [39],> 125 µg/mL
same,MBC,Escherichia coli [40],> 125 µg/mL
same,IC50,Staphylococcus aureus [41],20.1 µg/mL
same,IC50,Micrococcus luteus [42],18.6 µg/mL
CCCCCCCCN(CCCCCCCC)CCCCCCCCCCC(=O)OC,MIC,Staphylococcus aureus [29],15.6 µg/mL
same,MIC,Bacillus subtilis [30],> 125 µg/mL
same,MIC,Staphylococcus aureus [31],62.5 µg/mL
same,MIC,Micrococcus luteus [32],31.2 µg/mL
same,MIC,Raoultella planticola [33],> 125 µg/mL
same,MIC,Escherichia coli [34],> 125 µg/mL
same,MIC,Pseudomonas aeruginosa,> 125 µg/mL
same,MIC,Candida albicans [1],> 125 µg/mL
same,MBC,Staphylococcus aureus [35],31.2 µg/mL
same,MBC,Bacillus subtilis [36],> 125 µg/mL
same,MBC,Staphylococcus aureus [37],> 125 µg/mL
same,MBC,Micrococcus luteus [38],62.5 µg/mL
same,MBC,Raoultella planticola [39],> 125 µg/mL
same,MBC,Escherichia coli [40],> 125 µg/mL
same,IC50,Staphylococcus aureus [41],14.5 µg/mL
same,IC50,Micrococcus luteus [42],17.2 µg/mL
